These results are taken from ChEMBL document CHEMBL4627381, “Licochalcone A Selectively Resensitizes ABCG2-Overexpressing Multidrug-Resistant Cancer Cells to Chemotherapeutic Drugs” (J Nat Prod, 2020).

The source made the active and inactive calls. No cut-off for these calls is given here.

Series [1] deals with T1, Broad substrate specificity ATP-binding cassette transporter ABCG2 (Homo sapiens, UniProt Q9UNQ0).
T1 sequence (Q9UNQ0 whole entry): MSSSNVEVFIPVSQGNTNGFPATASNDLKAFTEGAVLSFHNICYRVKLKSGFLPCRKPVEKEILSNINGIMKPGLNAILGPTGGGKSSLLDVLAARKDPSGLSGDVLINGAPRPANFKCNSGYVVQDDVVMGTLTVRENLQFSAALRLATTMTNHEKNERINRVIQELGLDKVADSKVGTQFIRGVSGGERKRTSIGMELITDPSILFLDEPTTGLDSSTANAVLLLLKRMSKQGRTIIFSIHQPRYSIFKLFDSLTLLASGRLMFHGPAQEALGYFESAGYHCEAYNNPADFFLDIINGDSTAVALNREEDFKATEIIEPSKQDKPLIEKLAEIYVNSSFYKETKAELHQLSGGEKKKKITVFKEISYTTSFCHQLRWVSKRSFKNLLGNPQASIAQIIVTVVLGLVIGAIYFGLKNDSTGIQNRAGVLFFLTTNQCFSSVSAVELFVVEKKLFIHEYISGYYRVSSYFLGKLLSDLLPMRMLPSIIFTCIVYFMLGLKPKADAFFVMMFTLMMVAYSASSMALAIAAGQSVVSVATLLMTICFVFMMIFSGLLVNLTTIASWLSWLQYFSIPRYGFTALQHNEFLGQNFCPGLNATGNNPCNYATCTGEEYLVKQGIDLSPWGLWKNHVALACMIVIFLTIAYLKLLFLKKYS
The experiment in a line: Modulation of ABCG2 (unknown origin) expressed in S1-M1-80 cells assessed as increase in intracellular pheophorbide A accumulation at 20 uM incubated for 1 hr by FACScan flow cytometry. As to conditions: s1-m1-80, 1 h. Type of series: cell-based. Summed up: (§1)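 Cells held drug-free 7 days. 3 × 10^5 cells were suspended in IMDM with 5% FCS and loaded with pheophorbide A (ex 395/em 670 nm) for 1 h, with or without LCA (20 μM for single-concentration accumulation) or Ko143 3 μM as reference. Read immediately by flow cytometry. Efflux inhibition was run over a concentration range; mean ± SD of three experiments.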
(In general: In flow cytometry, cells or beads pass a laser one at a time.)

The test system of series [2] is S1-M1-80. The experiment in a line: Induction of apoptosis in human S1-M1-80 cells harboring ABCG2 (unknown origin) assessed as early apoptotic cells at 10 uM incubated for 48 hrs by annexin V/propidium iodide staining based flow cytometry (reference value: 2.8%). The class given is functional.
Series [3] concerns HEK293. The experiment in a line: Effect on Colchicine-induced cytotoxicity against HEK293 cells assessed as fold change in colchicine IC50 at 3 uM after 72 hrs by CCK8 assay relative to colchicine IC50. Type of series: cell-based. The settings on record: human, hek293, 72 h. Summed up:
(§2)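 Reversal assay in parental pcDNA-HEK293 and transfected HEK293 lines (ABCB1 for colchicine, ABCC1 for etoposide, ABCG2 for mitoxantrone/topotecan). Substrate drug series was given with or without nontoxic modulator (0.5, 1.0, 2.0 or 3.0 μM) for 72 h, with a CCK-8 read-out. Fold-reversal is substrate IC50 without modulator divided by IC50 with modulator. Three independent experiments.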
A general note: Formazan colour is commonly taken as a measure of viable cells.

For series [4], the system named is NCI-H460. The experiment in a line: Effect on mitoxantrone-induced cytotoxicity against human H460 cells assessed as fold change in mitoxantrone IC50 at 2 uM after 72 hrs by MTT assay relative to mitoxantrone IC50. Type of series: functional. Summed up:
(§3)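 Parental S1 colon and H460 lung cancer cells were exposed for 72 h to a mitoxantrone or topotecan concentration series, with or without modulator at 0.5–3.0 μM, and read by MTT. Fold-reversal is IC50 without modulator divided by IC50 with modulator, taken from dose-response curves of three independent experiments.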

Series [5] deals with NCI-H460. The experiment in a line: Effect on topotecan-induced cytotoxicity against human H460 cells assessed as fold change in topotecan IC50 at 0.5 uM after 72 hrs by MTT assay relative to topotecan IC50. The class given is functional. Summed up: as §3
Series [6] deals with T1, Broad substrate specificity ATP-binding cassette transporter ABCG2. Briefly: Inhibition of ABCG2 (unknown origin)-mediated pheophorbide A efflux in human S1 cells incubated for 1 hr by FACScan flow cytometry. As to conditions: s1, 1 h. Type of series: cell-based. In a few lines:
as §1

The target is the same in series [7]. The experiment in a line: Reversal of ABCG2 (unknown origin)-mediated multidrug resistance in human S1-M1-80 cells assessed as fold-change in mitoxantrone IC50 at 0.5 uM after 72 hrs by MTT assay relative to mitoxantrone IC50. The class given is cell-based. The settings on record: s1-m1-80, 72 h. Summed up:
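Cells held drug-free 7 days, seeded at 5000 per well for 24 h, then exposed 72 h to mitoxantrone or topotecan dilutions with DMSO (≤0.5%), LCA 0.5–3.0 μM, or Ko143 1.0 μM. Viability was read by MTT. IC50 came from fitted dose-response curves of three independent experiments. Fold-reversal = IC50 without modulator divided by IC50 with modulator.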

Series [8] deals with S1-M1-80. The experiment in a line: Downregulation of ABCG2 expression in human S1-M1-80 cells at 0.5 to 3 uM incubated for 72 hrs by Western blot analysis. Type of series: functional, cell-based. Summed up: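 S1-M1–80 and H460-MX20 cells were treated with 0.5–3.0 μM or DMSO vehicle for 72 h, then run on SDS-PAGE and immunoblotted with BXP-21 (1:15000) for ABCG2. α-Tubulin (1:100000) served as loading control, with HRP goat anti-mouse secondary. Bands were quantified as mean ± SEM of three independent experiments.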
(A western blot detects proteins with antibodies after separation by electrophoresis.)

The subject of series [9] is HEK293. The experiment in a line: Effect on topotecan-induced cytotoxicity against HEK293 cells assessed as fold change in topotecan IC50 at 2 uM after 72 hrs by CCK8 assay relative to topotecan IC50. Type of series: cell-based. As to conditions: human, hek293, 72 h. In a few lines: as §2
In series [10] the test system is S1. Briefly: Effect on mitoxantrone-induced cytotoxicity against human S1 cells assessed as fold change in mitoxantrone IC50 at 2 uM after 72 hrs by MTT assay relative to mitoxantrone IC50. The class given is functional. In a few lines: as §3
The subject of series [11] is HEK293. Briefly: Induction of pheophorbide A accumulation in HEK293 cells at 20 uM incubated for 1 hr by FACScan flow cytometry. Type of series: cell-based. As to conditions: human, hek293, 1 h. In a few lines: as §1
The target of series [12] is T1, Broad substrate specificity ATP-binding cassette transporter ABCG2. Briefly: Inhibition of ABCG2 (unknown origin)-mediated pheophorbide A efflux in H460-MX20 cells incubated for 1 hr by FACScan flow cytometry. Type of series: cell-based. Summed up: as §1
Series [13] relates to S1. The experiment in a line: Effect on topotecan-induced cytotoxicity against human S1 cells assessed as fold change in topotecan IC50 at 2 uM after 72 hrs by MTT assay relative to topotecan IC50. The class given is functional. Summed up:
as §3

Series [14] relates to HEK293. The experiment in a line: Effect on etoposide-induced cytotoxicity against HEK293 cells assessed as fold change in etoposide IC50 at 0.5 uM after 72 hrs by CCK8 assay relative to etoposide IC50. The class given is cell-based. The settings on record: human, hek293, 72 h. Summed up: as §2
For series [15], the system named is NCI-H460. The experiment in a line: Effect on topotecan-induced cytotoxicity against human H460 cells assessed as fold change in topotecan IC50 at 2 uM after 72 hrs by MTT assay relative to topotecan IC50. Type of series: functional. In a few lines: as §3
For series [16], the target named is T1, Broad substrate specificity ATP-binding cassette transporter ABCG2. Briefly: Reversal of human ABCG2-mediated multidrug resistance in HEK293/R482 cells assessed as fold-change in topotecan IC50 at 2 uM after 72 hrs by CCK8 relative to topotecan IC50. Type of series: cell-based. Summed up: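 Cells were seeded at 5000/well for 24 h, then given colchicine, etoposide, mitoxantrone or topotecan ± non-toxic modulator (0.5–3.0 μM) for 72 h, with DMSO up to 0.5%. IC50 came from fitted curves (mean ± SD, three experiments). Fold-reversal = IC50 without modulator ÷ IC50 with modulator.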

Series [17] concerns HEK293. Briefly: Effect on etoposide-induced cytotoxicity against HEK293 cells assessed as fold change in etoposide IC50 at 1 uM after 72 hrs by CCK8 assay relative to etoposide IC50. The class given is cell-based. As to conditions: human, hek293, 72 h. In a few lines:
as §2

As for `C=CC(C)(C)c1cc(/C=C/C(=O)c2ccc(O)cc2)c(OC)cc1O` [LICOAGROCHACONE A], the Activity entry in series [1] is given as “Active”; in the series with S1-M1-80 [2], 2.5%; in the series with HEK293 [11], “Non-Toxic”. For the same compound, the “fold change (FC)” value in the series on HEK293 [3] was 0.9; in the series on NCI-H460 [4], 1.1; with NCI-H460 [5], 1.5; in series [7], 1.9; in the series on HEK293 [9], 1; with S1 [10], 1.1. Besides, the “fold change (FC)” value in the series with S1 [13] was 0.9; in the series with HEK293 [14], 0.7; in the series with NCI-H460 [15], 1.7; in series [16], 4.6; with HEK293 [17], 0.7. Further, the “inhibition (INH)” value in [6] and in series [12] was “Dose-dependent effect” each time. In addition, in the series on S1-M1-80 [8], the result was inactive.
